Reference: ChEMBL document CHEMBL2311469, “Development of new cathepsin B inhibitors: combining bioisosteric replacements and structure-based design to explore the structure-activity relationships of nitroxoline derivatives” (J Med Chem, 2013)
Calls of active or inactive are those of the source. The calls are words filed in the database; no cut-off is given here.

Columns and labels:
Cathepsin B [1] = target: T1, Cathepsin B (Homo sapiens, UniProt P07858); test: Inhibition of human recombinant cathepsin B endopeptidase activity using Z-Arg-Arg-AMC substrate
Homo sapiens [2] = species on record: Homo sapiens; test: Selectivity ratio of Ki for human liver cathepsin H to Ki for human recombinant cathepsin B
Pro-cathepsin H [3] = target: T2, Pro-cathepsin H (Homo sapiens, UniProt P09668); test: Noncompetitive inhibition of human liver cathepsin H endopeptidase activity using R-AMC substrate assessed as inhibition constant for enzyme-inhibitor complex
T2 sequence (P09668 whole entry): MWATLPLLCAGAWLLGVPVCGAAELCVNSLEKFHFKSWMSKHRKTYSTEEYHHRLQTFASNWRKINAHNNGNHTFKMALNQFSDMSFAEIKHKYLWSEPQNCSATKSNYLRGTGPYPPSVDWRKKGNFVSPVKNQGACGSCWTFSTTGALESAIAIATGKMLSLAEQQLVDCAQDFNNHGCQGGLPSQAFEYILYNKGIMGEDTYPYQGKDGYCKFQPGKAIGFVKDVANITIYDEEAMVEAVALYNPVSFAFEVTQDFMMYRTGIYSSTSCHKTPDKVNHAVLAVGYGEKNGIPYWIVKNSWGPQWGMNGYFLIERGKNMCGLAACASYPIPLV
Method in brief: (§1)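 Native catH isolated from human liver was preactivated for 5 min at 37 °C in 100 mM phosphate pH 6.8 with 0.1% PEG 8000, 5 mM DTT and 1.5 mM EDTA. Arg-AMC was used at 20, 80 and 160 μM, with inhibitor at 0–200 μM (seven levels) and 5% DMSO. […] Run twice in duplicate.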

Cathepsin B [4] = target: T1, Cathepsin B; test: Mixed inhibition of human recombinant cathepsin B endopeptidase activity using Z-Arg-Arg-AMC substrate assessed as inhibition constant for enzyme-substrate-inhibitor complex
Cathepsin B [5] = target: T1, Cathepsin B; test: Mixed inhibition of human recombinant cathepsin B […] assessed as inhibition constant for enzyme-inhibitor complex
Cathepsin B [6] = target: T1, Cathepsin B; test: Noncompetitive inhibition of human recombinant cathepsin B exopeptidase activity using Abz-Gly-Ile-Val-Arg-Ala-Lys(Dnp)-OH substrate
Method in brief: (§2)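 Human recombinant catB, preactivated 5 min at 37 °C in assay buffer containing 0.1% PEG 8000, 5 mM DTT and 1.5 mM EDTA. […] Exopeptidase: 60 mM acetate pH 5.0, Abz-GIVRAK(Dnp)-OH 1/3/6 μM (Km 6.3 μM). Inhibitor 0–200 μM, 5% DMSO, 37 °C, fluorescence rate; two runs in duplicate.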

Pro-cathepsin H [7] = target: T2, Pro-cathepsin H; test: Noncompetitive inhibition of human liver cathepsin H endopeptidase activity using R-AMC substrate assessed as inhibition constant for enzyme-substrate-inhibitor complex; method in brief: as §1
Procathepsin L = Procathepsin L (Homo sapiens, UniProt P07711); test: Competitive inhibition of human recombinant cathepsin L endopeptidase activity using Z-FR-AMC substrate expressed in Escherichia coli assessed as inhibition constant for enzyme-inhibitor complex
Procathepsin L, sequence (P07711 whole entry): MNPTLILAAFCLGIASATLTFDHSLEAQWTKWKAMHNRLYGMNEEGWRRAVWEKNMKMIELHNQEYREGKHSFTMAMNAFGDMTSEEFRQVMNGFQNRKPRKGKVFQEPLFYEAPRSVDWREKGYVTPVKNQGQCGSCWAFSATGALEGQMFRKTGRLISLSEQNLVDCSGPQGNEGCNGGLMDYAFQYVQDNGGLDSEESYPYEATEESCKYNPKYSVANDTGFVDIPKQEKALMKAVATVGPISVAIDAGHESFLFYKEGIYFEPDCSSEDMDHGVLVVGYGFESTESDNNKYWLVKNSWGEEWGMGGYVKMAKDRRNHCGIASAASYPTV
Method in brief: (§3)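 Ki from rates at three substrate levels with inhibitor at 0, 20, 40, 60, 80, 100 and 200 μM. Enzymes were preactivated 5 min at 37 °C. CatL (recombinant, E. coli): 100 mM acetate pH 5.5, Z-Phe-Arg-AMC 0.5/1/4 μM. CatH (native, human liver): 100 mM phosphate pH 6.8, Arg-AMC 20/80/160 μM. Buffers held 0.1% PEG 8000, 5 mM DTT and 1.5 mM EDTA, plus 5% DMSO. Two runs in duplicate.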

Homo sapiens [8] = species on record: Homo sapiens; test: Selectivity ratio of Ki for human recombinant cathepsin L to Ki for human recombinant cathepsin B
Cathepsin B [9] = target: T1, Cathepsin B; test: Competitive inhibition of human recombinant cathepsin B exopeptidase activity using Abz-Gly-Ile-Val-Arg-Ala-Lys(Dnp)-OH substrate assessed as inhibition constant for enzyme-inhibitor complex; method in brief: as §2
MCF-10A = test: Inhibition of human MCF10A neoT cell invasion expressing c-Ha-Ras oncogene at 5 uM after 30 mins relative to DMSO-treated control; type: functional; conditions: 72 h, in the assay text read “after 72 hrs” for “after 30 mins”
Method in brief: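 xCELLigence CIM-16 invasion assay. Upper chamber coated with 5 mg/mL Matrigel; lower well coated with bovine fibronectin. Compound 5 μM or 0.05% DMSO in both chambers, equilibrated 30 min at 37 °C. Then 3 × 10^4 cells seeded in serum-free medium, cell index read every 15 min for 72 h. Invasion = cell index with compound / DMSO; mean ± SD, n = 4, two experiments.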

Cathepsin B [10] = target: T1, Cathepsin B; test: Mixed inhibition of cathepsin B (unknown origin) endopeptidase activity assessed as inhibition constant for enzyme-inhibitor complex
Cathepsin B [11] = target: T1, Cathepsin B; test: Noncompetitive inhibition of cathepsin B (unknown origin) exopeptidase activity assessed as inhibition constant for enzyme-inhibitor complex
Cathepsin B [12] = target: T1, Cathepsin B; test: Mixed inhibition of cathepsin B (unknown origin) endopeptidase activity assessed as inhibition constant for enzyme-substrate-inhibitor complex
Cathepsin B [13] = target: T1, Cathepsin B; test: Inhibition of human recombinant cathepsin B endopeptidase activity using Z-Arg-Arg-AMC substrate at 50 uM
Method in brief: (§4)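 Single-point screen at 50 μM inhibitor with 5% DMSO and 0.01% Triton X-100, at 37 °C. Endopeptidase: catB 5 nM with Z-Arg-Arg-AMC 5 μM, phosphate pH 6.0, ex 380/em 460 nm. Exopeptidase: catB 0.5 nM with Abz-GIVRAK(Dnp)-OH 1 μM, acetate pH 5.0, ex 320/em 420 nm. Relative inhibition = 100(1 − vi/vo). Two runs in duplicate.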

Cathepsin B [14] = target: T1, Cathepsin B; test: Inhibition of human recombinant cathepsin B exopeptidase activity using Abz-Gly-Ile-Val-Arg-Ala-Lys(Dnp)-OH substrate at 50 uM; method in brief: as §4
Cathepsin B [15] = target: T1, Cathepsin B; test: Inhibition of human recombinant cathepsin B exopeptidase activity using Abz-Gly-Ile-Val-Arg-Ala-Lys(Dnp)-OH substrate
Cathepsin B [16] = target: T1, Cathepsin B; test: Uncompetitive inhibition of human recombinant […] assessed as inhibition constant for enzyme-substrate-inhibitor complex
Pro-cathepsin H [17] = target: T2, Pro-cathepsin H; test: Uncompetitive inhibition of human liver cathepsin H endopeptidase activity using R-AMC substrate assessed as inhibition constant for enzyme-substrate-inhibitor complex; method in brief: as §3

SMILES	Ki (Cathepsin B [4]) [µM]	Ki (Cathepsin B [5]) [µM]	Ki (Cathepsin B [6]) [µM]	further results
Nc1c(O)cc(S(=O)(=O)O)c2ccccc12	–	–	–	inhibition (Cathepsin B [1]): inactive
CC1CCN(c2ccc([N+](=O)[O-])c3cccnc23)CC1	105	207	24	Ratio Ki (Homo sapiens [2]): 9; Ki (Pro-cathepsin H [3]): 221 µM; Ki (Pro-cathepsin H [7]): 221 µM; Ki (Procathepsin L): 155 µM; Ratio Ki (Homo sapiens [8]): 6
CCOC(=O)[C@@H]1CCCC[C@@H]1NCc1cc([N+](=O)[O-])c2cccnc2c1O	74	132	130	–
O=C(O)[C@@H]1CCCC[C@@H]1NCc1cc([N+](=O)[O-])c2cccnc2c1O	125	181	–	Ki (Cathepsin B [9]): 250 µM
CCCNC(=O)[C@H]1O[C@@H]1C(=O)N[C@H](C(=O)N1CCC[C@H]1C(=O)O)C(C)CC (single isomer, unassigned)	–	–	–	inhibition at 5 µM (MCF-10A): 48%
O=[N+]([O-])c1cc(CN2CCN(Cc3ccncc3)CC2)c(O)c2ncccc12	94	143	162	–
O=[N+]([O-])c1ccc(O)c2ncccc12 [NITROXOLINE]	–	–	–	Ki (Cathepsin B [10]): 154 µM; Ratio Ki (Homo sapiens [2]): 7.4; Ki (Cathepsin B [11]): 272 µM; Ki (Cathepsin B [12]): 39.5 µM; inhibition (Cathepsin B [13]): 21.9%; inhibition (Cathepsin B [14]): 24.7%; Ratio Ki (Homo sapiens [8]): 4.8
O=[N+]([O-])c1ccc(NCc2ccccn2)c2ncccc12	87	107	47	–
O=[N+]([O-])c1ccc(O)c2ccccc12	84	373	–	inhibition (Cathepsin B [15]): inactive
Nc1c(Br)cc([N+](=O)[O-])c2ccccc12	–	–	212	Ki (Cathepsin B [16]): 32 µM; Ratio Ki (Homo sapiens [2]): 11; Ki (Pro-cathepsin H [17]): 354 µM; Ki (Procathepsin L): 182 µM; Ratio Ki (Homo sapiens [8]): > 6
O=[N+]([O-])c1ccc(N2CCOCC2)c2ncccc12	153	180	155	–
CCOC(=O)N1CCN(Cc2cc([N+](=O)[O-])c3cccnc3c2O)CC1	87	129	156	–
CN(CCc1ccccc1)c1ccc([N+](=O)[O-])c2cccnc12	–	–	350	Ki (Cathepsin B [16]): 175 µM
O=[N+]([O-])c1ccc(N2CCCC2)c2ncccc12	–	–	–	inhibition (Cathepsin B [15]): inactive
CCOC(=O)C1CCN(c2ccc([N+](=O)[O-])c3cccnc23)CC1	113	162	38	–
CN(Cc1ccccc1)c1ccc([N+](=O)[O-])c2cccnc12	137	242	–	Ki (Cathepsin B [9]): 196 µM
O=[N+]([O-])c1ccc(N2CCOCC2)c2ccccc12	125	289	85	–
